Experimental data: ChEMBL document CHEMBL3875165, “Novel broad-spectrum and long-acting parenteral cephalosporins having an acyl cyanamide moiety at the C-3 terminal: Synthesis and structure-activity relationships” (Eur J Med Chem, 2016)
Converted amounts (≈) assume the structure as drawn.

Columns and labels:
[1] = test system: Pseudomonas aeruginosa; assay: Antibacterial activity against Pseudomonas aeruginosa SA24; assay type: functional
In short: (§1)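 Agar dilution MIC on Sensitivity Disk Agar-N with 2-fold serial drug dilutions. Overnight Mueller Hinton broth cultures were diluted to about 10^6 CFU/mL, and 1 µL spots were applied. Plates were incubated 20 h at 37 °C before scoring.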

[2] = test system: Staphylococcus aureus; assay: Antibacterial activity against methicillin-resistant Staphylococcus aureus SR2030; assay type: functional
In short: (§2)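 Agar dilution on Sensitivity Disk Agar-N. Overnight Mueller Hinton broth cultures were diluted to about 10^6 CFU/mL, and 1 µL spots were placed on agar plates holding 2-fold serial dilutions of antibiotic. Plates were incubated 20 h at 37 °C and then MICs were scored.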

[3] = test system: Staphylococcus aureus; assay: Antibacterial activity against Staphylococcus aureus SMITH; assay type: functional; in short: as §1
[4] = test system: Staphylococcus aureus; assay: Antibacterial activity against methicillin-resistant Staphylococcus aureus SR3626; assay type: functional; in short: as §2
[5] = Half life in monkey at 20 mg/kg, iv administered as bolus dose by HPLC method; assay type: ADME, organism-based, Macaca mulatta; settings: rhesus monkey, in vivo
In short: (§3)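 Three monkeys per group received a single iv bolus of 20 mg/kg (1 mL/kg). Plasma levels were measured by HPLC. AUC0-∞, CLtot and T1/2 came from a 2-compartment fit.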

[6] = AUC (0 to infinity) in monkey at 20 mg/kg, iv administered as bolus dose by HPLC method; assay type: ADME, organism-based, Macaca mulatta; design: dose 20 mg/kg, time infinity, route intravenous; settings: rhesus monkey, in vivo; in short: as §3
[7] = test system: Pseudomonas aeruginosa; assay: Antibacterial activity against Pseudomonas aeruginosa PAO1; assay type: functional; in short: as §1
[8] = Half life in mouse at 20 mg/kg, iv administered as bolus dose by band-culture bioassay; settings: in vivo
[9] = test system: Escherichia coli; assay: Antibacterial activity against Escherichia coli NIHJ JC-2; assay type: functional; in short: as §1
[10] = AUC (0 to infinity) in mouse at 20 mg/kg, iv administered as bolus dose by band-culture bioassay; settings: in vivo
[11] = test system: Streptococcus pneumoniae; assay: Antibacterial activity against penicillin-resistant Streptococcus pneumoniae SR16750 after 20 hrs by agar dilution method; assay type: functional; settings: SR16750, 20 h; in short: as §2
[12] = test system: Streptococcus pneumoniae; assay: Antibacterial activity against penicillin-resistant Streptococcus pneumoniae SR16754 after 20 hrs by agar dilution method; assay type: functional; settings: SR16754, 20 h; in short: as §2
[13] = test system: Staphylococcus aureus; assay: Antibacterial activity against Staphylococcus aureus SMITH after 20 hrs by agar dilution method; assay type: functional; in short: as §1
[14] = test system: Streptococcus pneumoniae; assay: Antibacterial activity against penicillin-susceptible Streptococcus pneumoniae SR16605 after 20 hrs by agar dilution method; assay type: functional; settings: SR16605, 20 h; in short: as §2
[15] = Protein binding in cynomolgus monkey plasma after 30 mins by ultra-filtration method; assay type: ADME, cell-free, Macaca fascicularis; settings: read-out: PPB (converted)
In short: (§4)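 Mouse or monkey plasma was adjusted to pH 7 with CO2 and spiked with compound to a final 10 µg/ml. It was incubated 30 min at 37 °C, then ultrafiltered by centrifugation at 3200 rpm for 30 min at 25 °C. Free drug in the filtrate was measured by bioassay to give the bound fraction.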

[16] = test system: Moraxella catarrhalis; assay: Antibacterial activity against Moraxella catarrhalis SR24290 after 20 hrs by agar dilution method; assay type: functional; settings: SR24290, 20 h; in short: as §1
[17] = test system: Haemophilus influenzae; assay: Antibacterial activity against beta-lactamase non-producing penicillin-resistant Haemophilus influenzae SR24106 after 20 hrs by agar dilution method; assay type: functional; settings: SR24106, 20 h; in short: as §2
[18] = test system: Haemophilus influenzae; assay: Antibacterial activity against beta-lactamase non-producing penicillin-resistant Haemophilus influenzae SR11435 after 20 hrs by agar dilution method; assay type: functional; settings: SR11435, 20 h; in short: as §2
[19] = test system: Streptococcus pneumoniae; assay: Antibacterial activity against penicillin-susceptible Streptococcus pneumoniae SR16605 infected in sc dosed mouse assessed as protection against bacterial infection by measuring increase in mouse survival administered 1 and 5 hrs post infection measured after 7 days; assay type: functional
In short: (§5)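 Mouse septicemia model in six-week-old male Jcl:ICR mice (19 to 25 g). Mice were infected intraperitoneally with 0.5 mL of S. pneumoniae suspension in hog mucin. Compound was given subcutaneously 1 and 5 h after infection. Mortality was recorded over 7 days, and ED50 with 90% confidence limits was derived by the logit method.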

[20] = Total clearance in monkey at 20 mg/kg, iv administered as bolus dose by HPLC method; assay type: ADME, organism-based, Macaca mulatta; settings: rhesus monkey, in vivo; in short: as §3
[21] = Total clearance in mouse at 20 mg/kg, iv administered as bolus dose by band-culture bioassay; settings: in vivo
[22] = test system: Escherichia coli; assay: Antibacterial activity against Escherichia coli NIHJ JC-2 after 20 hrs by agar dilution method; assay type: functional; settings: NIHJ JC-2, 20 h; in short: as §1
[23] = test system: Streptococcus pneumoniae; assay: Antibacterial activity against penicillin-resistant Streptococcus pneumoniae SR16754 infected in sc dosed mouse assessed as protection against bacterial infection by measuring increase in mouse survival administered 1 and 5 hrs post infection measured after 7 days; assay type: functional; in short: as §5
[24] = Protein binding in ICR mouse plasma after 30 mins by ultra-filtration method; assay type: ADME, cell-free; settings: read-out: PPB (converted); in short: as §4
[25] = test system: Streptococcus pneumoniae; assay: Antibacterial activity against penicillin-resistant Streptococcus pneumoniae SR16675 after 20 hrs by agar dilution method; assay type: functional; settings: SR16675, 20 h; in short: as §2
[26] = test system: Streptococcus pneumoniae; assay: Potency index, ratio of Ceftriaxone MIC to compound MIC for penicillin-susceptible Streptococcus pneumoniae SR16605; assay type: functional

| Compound | MIC [1] | MIC [2] | MIC [3] | MIC [4] | half-life [5] | AUC [6] | MIC [7] | half-life [8] | MIC [9] | AUC(0-inf) [10] | MIC [11] | MIC [13] | fraction unbound at 0.5 h [15] | MIC [16] | MIC [17] | MIC [18] | clearance [20] | clearance [21] | MIC [22] | fraction unbound at 0.5 h [24] | also measured |
| --- | --- | --- | --- | --- | --- | --- | --- | --- | --- | --- | --- | --- | --- | --- | --- | --- | --- | --- | --- | --- | --- |
| CCO/N=C(\C(=O)N[C@@H]1C(=O)N2C(C(=O)[O-])=C(C[n+]3ccc(-c4c[nH]c(C(=O)NC#N)c4)cc3)CS[C@H]12)c1nsc(N)n1 | 0.4 µg/mL (≈ 0.642 µM) | 12.5 µg/mL (≈ 20.1 µM) | 1.6 µg/mL (≈ 2.57 µM) | 12.5 µg/mL (≈ 20.1 µM) | 120 min | 22000 ng·h/mL | 0.8 µg/mL (≈ 1.28 µM) | 24 min | 0.1 µg/mL (≈ 0.161 µM) | 27300 ng·h/mL |  |  |  |  |  |  |  |  |  |  |  |
| CO/N=C(\C(=O)N[C@@H]1C(=O)N2C(C(=O)O)=C(CSc3nc(=O)c(=O)[nH]n3C)CS[C@H]12)c1csc(N)n1 [CEFTRIAXONE] |  |  |  |  | 117 min | 21900 ng·h/mL |  | 38.4 min |  | 60800 ng·h/mL | 2 µg/mL (≈ 3.61 µM) | 2 µg/mL (≈ 3.61 µM) | 0.05 | 1 µg/mL (≈ 1.8 µM) | 0.25 µg/mL (≈ 0.451 µM) | 0.125 µg/mL (≈ 0.225 µM) | 0.77 mL/min/kg | 5.49 mL/min/kg | 0.125 µg/mL (≈ 0.225 µM) | 0.06 | MIC [12]: 1 µg/mL (≈ 1.8 µM); MIC [14]: 0.016 µg/mL (≈ 0.0289 µM); ED50 [19]: 0.11 mg/kg; ED50 [23]: 5.65 mg/kg; MIC [25]: 1 µg/mL (≈ 1.8 µM) |
| CCO/N=C(\C(=O)N[C@@H]1C(=O)N2C(C(=O)[O-])=C(/C=C/C[n+]3ccc(-c4nc(/C([O-])=N/C#N)cs4)cc3)CS[C@H]12)c1csc(N)n1.[Na+] |  |  |  |  | 233 min | 37500 ng·h/mL |  | 40.2 min |  | 20900 ng·h/mL | 0.25 µg/mL | 0.5 µg/mL | 0.27 | 1 µg/mL | 0.063 µg/mL | 0.031 µg/mL | 0.49 mL/min/kg | 16 mL/min/kg | 0.063 µg/mL | 0.81 | MIC [12]: 0.25 µg/mL; MIC [14]: 0.008 µg/mL; ED50 [19]: 0.017 mg/kg; Ratio [26]: 2 - 3; ED50 [23]: 0.71 mg/kg; MIC [25]: 0.25 µg/mL |
| CCO/N=C(\C(=O)N[C@@H]1C(=O)N2C(C(=O)[O-])=C(C[n+]3ccc(-c4cc[nH]c4)cc3)CS[C@H]12)c1nsc(N)n1 | 0.8 µg/mL (≈ 1.44 µM) | 1.6 µg/mL (≈ 2.88 µM) | 0.4 µg/mL (≈ 0.721 µM) | 6.3 µg/mL (≈ 11.4 µM) |  |  | 0.8 µg/mL (≈ 1.44 µM) |  | 0.02 µg/mL (≈ 0.0361 µM) |  |  |  |  |  |  |  |  |  |  |  |  |
| CCO/N=C(\C(=O)N[C@@H]1C(=O)N2C(C(=O)[O-])=C(C[n+]3ccc(-c4c[nH]c(C(=O)O)c4)cc3)CS[C@H]12)c1nsc(N)n1 | 0.8 µg/mL (≈ 1.34 µM) | 12.5 µg/mL (≈ 20.9 µM) | 3.1 µg/mL (≈ 5.18 µM) | 25 µg/mL (≈ 41.8 µM) |  |  | 0.8 µg/mL (≈ 1.34 µM) |  | 0.05 µg/mL (≈ 0.0835 µM) |  |  |  |  |  |  |  |  |  |  |  |  |
| CO/N=C(\C(=O)N[C@@H]1C(=O)N2C(C(=O)[O-])=C(C[n+]3ccn4ncccc43)CS[C@H]12)c1nsc(N)n1 [CEFOZOPRAN] | 0.4 µg/mL (≈ 0.776 µM) | 12.5 µg/mL (≈ 24.2 µM) | 0.8 µg/mL (≈ 1.55 µM) | 50 µg/mL (≈ 97 µM) | 72 min | 15000 ng·h/mL | 0.8 µg/mL (≈ 1.55 µM) | 24 min | 0.05 µg/mL (≈ 0.097 µM) | 30300 ng·h/mL |  |  |  |  |  |  |  |  |  |  |  |
| CCO/N=C(\C(=O)N[C@@H]1C(=O)N2C(C(=O)[O-])=C(/C=C/C[n+]3ccc(/C([O-])=N/C#N)cc3)CS[C@H]12)c1csc(N)n1.[Na+] |  |  |  |  | 73.2 min | 9700 ng·h/mL |  | 43.2 min |  | 14600 ng·h/mL | 0.5 µg/mL | 0.5 µg/mL | 0.59 | 1 µg/mL | 0.125 µg/mL | 0.063 µg/mL | 1.84 mL/min/kg | 22.9 mL/min/kg | 0.25 µg/mL | 0.92 | MIC [25]: 0.25 µg/mL |
| CCO/N=C(\C(=O)N[C@@H]1C(=O)N2C(C(=O)[O-])=C(/C=C/C[n+]3ccc4[nH]c(/C([O-])=N/C#N)cc4c3)CS[C@H]12)c1csc(N)n1.[Na+] |  |  |  |  | 201 min | 20900 ng·h/mL |  | 37.8 min |  | 30400 ng·h/mL | 0.5 µg/mL | 0.5 µg/mL | 0.33 | 4 µg/mL | 0.125 µg/mL | 0.063 µg/mL | 0.8 mL/min/kg | 10.9 mL/min/kg | 0.25 µg/mL | 0.73 | MIC [25]: 0.25 µg/mL |
